According to article PMC9536290 (Clinical Infectious Diseases: An Official Publication of …, 2022):

Tests used:
[1] = Phase IIa monotherapy study: plasma pharmacokinetics; type: in vivo, HIV-1–positive, treatment-naive adults; details: for Accumulation ratio AUC0-τ, geometric mean (% CVb) / Accumulation ratio Cmax, geometric mean (% CVb) / Accumulation ratio Cτ, geometric mean (% CVb): steady state vs day 1; for Tmax / AUC(0-t): human
Method in brief: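 Oral doses were given once daily with food: part 1 for 10 days, part 2 for 7 days. Plasma drug was measured by LC-MS/MS (range 3.00–1000 ng/mL). Noncompartmental parameters were AUC0-24, Cmax and tmax on day 1, and AUC0-τ, Cmax and Cτ at steady state (day 8, 9 or 10 in part 1; day 7 in part 2). Accumulation ratios were steady state vs day 1, and dose proportionality used a power model. Participants vomiting within 1× tmax were excluded.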

[2] = system: HIV-1 with A364V mutation; experiment: Phenotypic resistance of participant virus with A364V; type: cell-based; details: virus of 1 participant (200 mg) with full conversion to A364V
[3] = Phase IIa monotherapy study: safety and tolerability; type: in vivo, HIV-1–positive, treatment-naive adults; details: for Drug-related AEs: Abdominal pain / Drug-related AEs: Any event / Drug-related AEs: Chromaturia / Drug-related AEs: Diarrhea / Drug-related AEs: Epistaxis / Drug-related AEs: Fatigue / Drug-related AEs: Headache / Drug-related AEs: Maculopapular rash / Drug-related AEs: Nausea / Drug-related AEs: Pruritus / Drug-related AEs: Vomiting / Total AEs: Abdominal pain / Total AEs: Any event / Total AEs: Diarrhea / Total AEs: Headache / Total AEs: Lymphadenopathy / Total AEs: Nasopharyngitis / Total AEs: Oropharyngeal pain / Total AEs: Vomiting / Serious AEs: Anal abscess / Serious AEs: Congestive cardiomyopathy: n = 6; for Serious AEs: Anal abscess / Serious AEs: Congestive cardiomyopathy: considered not related to the study drug
Method in brief: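 Adults were ART-naive, aged 18–65 years, with HIV-1 RNA ≥5000 copies/mL and CD4+ ≥350 cells/mm3. They received placebo or oral once-daily doses after a moderate-fat meal: 10 or 200 mg for 10 days (part 1), or 40–140 mg for 7 days (part 2). Safety was monitored through adverse events, clinical laboratory tests, electrocardiograms and vital signs.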

[4] = observed in other studies; cited from earlier work
[5] = system: triple-mutant polymorph (R361K/V362I/L363M); details: cited from earlier work
[6] = 10 mg once daily, part 1 (10 days)
[7] = 40 mg once daily, part 2 (7 days)
[8] = 80 mg once daily, part 2 (7 days)
[9] = 140 mg once daily, part 2 (7 days)
[10] = 200 mg once daily, part 1 (10 days)
[11] = all doses combined, % of 34 participants

## C=C(C)[C@@H]1CC[C@]2(NCCN3CCS(=O)(=O)CC3)CC[C@]3(C)[C@H](CC[C@@H]4[C@@]5(C)CC=C(C6=CC[C@@](CF)(C(=O)O)CC6)C(C)(C)[C@@H]5CC[C@]43C)[C@@H]12 [GSK’254]
[1]; 10 mg once daily
  Accumulation ratio AUC0-τ, geometric mean (% CVb): 1.54 (24.5)
  Accumulation ratio Cmax, geometric mean (% CVb): 0.93 (171.7)
  Accumulation ratio Cτ, geometric mean (% CVb): 1.48 (22.2)
[1]; 40 mg once daily
  Accumulation ratio AUC0-τ, geometric mean (% CVb): 2.29 (11.2)
  Accumulation ratio Cmax, geometric mean (% CVb): 2.03 (24.4)
  Accumulation ratio Cτ, geometric mean (% CVb): 2.30 (6.4)
[1]; 80 mg once daily
  Accumulation ratio AUC0-τ, geometric mean (% CVb): 1.93 (18.6)
  Accumulation ratio Cmax, geometric mean (% CVb): 1.73 (17.6)
  Accumulation ratio Cτ, geometric mean (% CVb): 1.94 (20.8)
[1]; 140 mg once daily
  Accumulation ratio Cmax, geometric mean (% CVb): 2.02 (37.5)
  Accumulation ratio Cτ, geometric mean (% CVb): 1.90 (16.0)
[1]; 200 mg once daily
  Accumulation ratio AUC0-τ, geometric mean (% CVb): 2.25 (72.1)
  Accumulation ratio Cmax, geometric mean (% CVb): 1.98 (69.4)
  Accumulation ratio Cτ, geometric mean (% CVb): 1.98 (61.2)
[1]; 10-200 mg
  Dose proportionality of plasma PK: generally dose proportional to 140 mg but non-proportional between 140 and 200 mg
[1]; plasma, oral, Median tmax across all doses, steady state, 10-200 mg
  Tmax: 4.02 to 5.48 h
[1]; plasma, po, 10 mg
  AUC(0-t): 700 ng·h/mL
[1]; plasma, po, 40 mg
  AUC(0-t): 3250 ng·h/mL
[1]; plasma, po, 80 mg
  AUC(0-t): 6120 ng·h/mL
[1]; plasma, po, 140 mg
  AUC(0-t): 14000 ng·h/mL
[1]; plasma, po, 140 mg, tmax, median (range), repeat dose 140 mg once daily, day 7 (part 2), plasma, n = 6
  Tmax: 4.08 h
[1]; plasma, po, 200 mg
  AUC(0-t): 12400 ng·h/mL
[1]; plasma, po, 200 mg, tmax, median (range), repeat dose 200 mg once daily, Day 8, 9, or 10 (part 1), plasma, n = 6
  Tmax: 5.48 h
[1]; repeat administration, steady state
  Dose proportionality power model estimated slope (90% CI) for Cτ: 1.14 (90% CI: 1.02–1.26)
[1]; repeat dose 40 mg once daily, day 7 (part 2), n = 6
  CL/F (apparent oral clearance), geometric mean (% CVb): 5360 (26.8) mL/h
[1]; repeat dose 80 mg once daily, day 7 (part 2), n = 6
  CL/F (apparent oral clearance), geometric mean (% CVb): 6765 (26.7) mL/h
[1]; repeat dose 140 mg once daily, day 7 (part 2), n = 6
  CL/F (apparent oral clearance), geometric mean (% CVb): 4779 (27.9) mL/h
[1]; repeat dose 200 mg once daily, Day 8, 9, or 10 (part 1), n = 6
  CL/F (apparent oral clearance), geometric mean (% CVb): 7159 (18.4) mL/h
[1]; repeat dose 200 mg once daily, Day 8, 9, or 10 (part 1), plasma, n = 6
  AUC0-τ, geometric mean (% CVb): 27.90 (18.4) µg∗h/mL
[1]; ≥40-mg groups (all dose groups except 10 mg)
  Mean trough concentration relative to target trough concentration: > 110 ng/mL
[2]
  Fold change in half maximal inhibitory concentration (phenotypic resistance): 132 fold
[3]; [6]
  Drug-related AEs: Abdominal pain: 0 n (%)
  Drug-related AEs: Any event: 2 (33) n (%)
  Drug-related AEs: Chromaturia: 1 (17) n (%)
  Drug-related AEs: Diarrhea: 1 (17) n (%)
  Drug-related AEs: Epistaxis: 0 n (%)
  Drug-related AEs: Fatigue: 0 n (%)
  Drug-related AEs: Headache: 0 n (%)
  Drug-related AEs: Maculopapular rash: 0 n (%)
  Drug-related AEs: Nausea: 1 (17) n (%)
  Drug-related AEs: Pruritus: 0 n (%)
  Drug-related AEs: Vomiting: 1 (17) n (%)
  Total AEs: Abdominal pain: 0 n (%)
  Total AEs: Any event: 3 (50) n (%)
  Total AEs: Diarrhea: 1 (17) n (%)
  Total AEs: Headache: 0 n (%)
  Total AEs: Lymphadenopathy: 1 (17) n (%)
  Total AEs: Nasopharyngitis: 0 n (%)
  Total AEs: Oropharyngeal pain: 0 n (%)
  Total AEs: Vomiting: 1 (17) n (%)
[3]; [7]
  Drug-related AEs: Abdominal pain: 0 n (%)
  Drug-related AEs: Any event: 2 (33) n (%)
  Drug-related AEs: Chromaturia: 0 n (%)
  Drug-related AEs: Diarrhea: 1 (17) n (%)
  Drug-related AEs: Epistaxis: 1 (17) n (%)
  Drug-related AEs: Fatigue: 1 (17) n (%)
  Drug-related AEs: Headache: 0 n (%)
  Drug-related AEs: Maculopapular rash: 0 n (%)
  Drug-related AEs: Nausea: 0 n (%)
  Drug-related AEs: Pruritus: 0 n (%)
  Drug-related AEs: Vomiting: 0 n (%)
  Total AEs: Abdominal pain: 0 n (%)
  Total AEs: Any event: 5 (83) n (%)
  Total AEs: Diarrhea: 1 (17) n (%)
  Total AEs: Headache: 1 (17) n (%)
  Total AEs: Lymphadenopathy: 0 n (%)
  Total AEs: Nasopharyngitis: 0 n (%)
  Total AEs: Oropharyngeal pain: 0 n (%)
  Total AEs: Vomiting: 0 n (%)
[3]; [8]
  Drug-related AEs: Abdominal pain: 2 (33) n (%)
  Drug-related AEs: Any event: 2 (33) n (%)
  Drug-related AEs: Chromaturia: 0 n (%)
  Drug-related AEs: Diarrhea: 0 n (%)
  Drug-related AEs: Epistaxis: 0 n (%)
  Drug-related AEs: Fatigue: 0 n (%)
  Drug-related AEs: Headache: 0 n (%)
  Drug-related AEs: Maculopapular rash: 0 n (%)
  Drug-related AEs: Nausea: 0 n (%)
  Drug-related AEs: Pruritus: 0 n (%)
  Drug-related AEs: Vomiting: 0 n (%)
  Total AEs: Abdominal pain: 2 (33) n (%)
  Total AEs: Any event: 4 (67) n (%)
  Total AEs: Diarrhea: 0 n (%)
  Total AEs: Headache: 0 n (%)
  Total AEs: Lymphadenopathy: 0 n (%)
  Total AEs: Nasopharyngitis: 0 n (%)
  Total AEs: Oropharyngeal pain: 0 n (%)
  Total AEs: Vomiting: 0 n (%)
[3]; [9]
  Drug-related AEs: Abdominal pain: 0 n (%)
  Drug-related AEs: Any event: 1 (17) n (%)
  Drug-related AEs: Chromaturia: 0 n (%)
  Drug-related AEs: Diarrhea: 0 n (%)
  Drug-related AEs: Epistaxis: 0 n (%)
  Drug-related AEs: Fatigue: 0 n (%)
  Drug-related AEs: Headache: 0 n (%)
  Drug-related AEs: Maculopapular rash: 1 (17) n (%)
  Drug-related AEs: Nausea: 0 n (%)
  Drug-related AEs: Pruritus: 1 (17) n (%)
  Drug-related AEs: Vomiting: 0 n (%)
  Total AEs: Abdominal pain: 0 n (%)
  Total AEs: Any event: 5 (83) n (%)
  Total AEs: Diarrhea: 0 n (%)
  Total AEs: Headache: 1 (17) n (%)
  Total AEs: Lymphadenopathy: 0 n (%)
  Total AEs: Nasopharyngitis: 0 n (%)
  Total AEs: Oropharyngeal pain: 1 (17) n (%)
  Total AEs: Vomiting: 0 n (%)
  Serious AEs: Anal abscess: 1 (17) n (%)
  Serious AEs: Congestive cardiomyopathy: 0 n (%)
[3]; [10]
  Drug-related AEs: Abdominal pain: 0 n (%)
  Drug-related AEs: Any event: 2 (33) n (%)
  Drug-related AEs: Chromaturia: 0 n (%)
  Drug-related AEs: Diarrhea: 1 (17) n (%)
  Drug-related AEs: Epistaxis: 0 n (%)
  Drug-related AEs: Fatigue: 0 n (%)
  Drug-related AEs: Headache: 1 (17) n (%)
  Drug-related AEs: Maculopapular rash: 0 n (%)
  Drug-related AEs: Nausea: 0 n (%)
  Drug-related AEs: Pruritus: 0 n (%)
  Drug-related AEs: Vomiting: 1 (17) n (%)
  Total AEs: Abdominal pain: 0 n (%)
  Total AEs: Any event: 5 (83) n (%)
  Total AEs: Diarrhea: 1 (17) n (%)
  Total AEs: Headache: 2 (33) n (%)
  Total AEs: Lymphadenopathy: 1 (17) n (%)
  Total AEs: Nasopharyngitis: 2 (33) n (%)
  Total AEs: Oropharyngeal pain: 2 (33) n (%)
  Total AEs: Vomiting: 1 (17) n (%)
  Serious AEs: Anal abscess: 0 n (%)
  Serious AEs: Congestive cardiomyopathy: 0 n (%)
[3]; across treatment groups in parts 1 or 2
  Trends in laboratory values, electrocardiograms, or vital signs: No clinically significant trends
[3]; all doses
  AEs leading to treatment discontinuation: No AEs led to treatment discontinuation
  Deaths: no deaths were reported
[3]; all doses combined
  Number of drug-related AEs overall: Fourteen
  Participants reporting abdominal pain overall: 2 n
  Participants reporting diarrhea overall: 3 n
  Participants reporting headache overall: 4 n
  Participants reporting oropharyngeal pain overall: 3 n
  Participants reporting vomiting overall: 2 n
[3]; [11]
  Participants reporting drug-related AEs overall: 9 (26%) n (%)
  Participants with gastrointestinal AEs overall: 7 (21%) n (%)
[3]; all doses, % of 34 participants incl. placebo (n = 4), all had received GSK’254
  Participants reporting AEs overall: 22 (65%) n (%)
[3]; all doses, except 1 participant with 2 grade 3 non-drug-related AEs
  Intensity of AEs and SAEs: mild-to-moderate
[4]
  Terminal phase half-life: ~ 24 hours
[5]; read-out: 3× protein-binding adjusted 90% effective concentration (3× PBA EC90)
  EC90: 150 nM
[5]; read-out: Half maximal effective concentration (EC50)
  EC50: 3 nM
[5]; target trough concentration
  3× protein-binding adjusted 90% effective concentration (3× PBA EC90): 0.11 µg/mL
